{"data": "Experimental data pooled from the literature", "target": "Platelet-derived growth factor receptor beta (PDGFRB, Homo sapiens, UniProt P09619)"}
{"SMILES": "O=C(NCCCN1CCOCC1)c1ccc(Nc2nccc(-c3cc4ccccc4s3)n2)cc1", "observed": "binding", "method": "competition with immobilised ligand", "concentration": "1 µM", "remaining binding [%]": 13}
{"SMILES": "CNC(=O)Nc1ccc2c(c1)[C@@]1(CC2)OC(=O)N(CC(=O)N(Cc2ccc(F)cc2)[C@@H](C)C(F)(F)F)C1=O", "observed": "cell-free assay", "method": "competition with immobilised ligand", "concentration": "1 µM", "remaining binding [%]": 87}
{"SMILES": "CCN1CCN(Cc2ccc(C(=O)Nc3ccc(C)c(Oc4ccc5c(c4)CC(=O)N5)c3)cc2C(F)(F)F)CC1", "observed": "binding", "method": "competition with immobilised ligand", "concentration": "1 µM", "remaining binding [%]": 0.85}
{"SMILES": "c1cncc(-c2cccc(Nc3nccc(NC4CCCCC4)n3)c2)c1", "observed": "binding", "method": "competition with immobilised ligand", "concentration": "10 µM", "remaining binding [%]": 0}
{"SMILES": "CNC(=O)[C@@H]1CC[C@@H](n2c(-c3ccc4cnccc4c3)nc3ccc(C(=O)NCc4cccc(C(N)=O)c4)cc32)C1", "observed": "binding", "method": "competition with immobilised ligand", "concentration": "1 µM", "remaining binding [%]": 100}
{"SMILES": "C=CC(=O)N1CCC(C(=O)NCC(=O)N2CCN(c3nc(-c4cnc(N)nc4C(F)F)nc(N4CCOCC4)n3)CC2)CC1", "observed": "binding", "method": "competition with immobilised ligand", "concentration": "1 µM", "remaining binding [%]": 100}
{"SMILES": "COc1ccc2c(c1)O[C@@H](c1ccc(OC)c(OC)c1)C[C@H]2NC(=O)C1(c2ccc3c(c2)OC(F)(F)O3)CC1", "observed": "cell-free assay", "method": "competition with immobilised ligand", "concentration": "1 µM", "remaining binding [%]": 100}
{"SMILES": "CN(C)c1nccc(-c2cnc3ncccn23)n1", "observed": "binding", "concentration": "1 µM", "remaining binding [%]": 90}
{"SMILES": "C[C@@H](c1ccc(-n2cnc3c(N)ncnc32)cc1)N1CCc2nn(C)c(Cc3ccccc3)c2C1=O", "observed": "binding", "method": "competition with immobilised ligand", "concentration": "0.1 µM", "remaining binding [%]": 17}
{"SMILES": "N[C@H]1CCN(c2nccc(-c3cnn4ncccc34)n2)C1", "observed": "binding", "concentration": "1 µM", "remaining binding [%]": 93}
{"SMILES": "O=C(NCCCN1CCOCC1)c1ccc(Nc2ncc(Cl)c(-c3ccc(Cl)s3)n2)cc1", "observed": "binding", "method": "competition with immobilised ligand", "concentration": "1 µM", "remaining binding [%]": 0.05}
{"SMILES": "CS(=O)(=O)NCC[C@H](NC(=O)c1cncc2c1cnn2-c1ccc(F)cc1)c1ccnc(S(C)(=O)=O)c1", "observed": "cell-free assay", "method": "competition with immobilised ligand", "concentration": "1 µM", "remaining binding [%]": 100}
{"SMILES": "Cc1cnc(Nc2ccc(C(=O)N3CCC(N4CCCC4)CC3)cc2)nc1-c1cc2ccccc2s1", "observed": "binding", "method": "competition with immobilised ligand", "concentration": "1 µM", "remaining binding [%]": 0.4}
{"SMILES": "CN(c1nccc(-c2cnn3ncccc23)n1)C1CC1", "observed": "binding", "concentration": "1 µM", "remaining binding [%]": 98}
{"SMILES": "CCC(=N\\O)/C(C)=C/c1ccc(F)cc1", "observed": "cell-free assay", "method": "competition with immobilised ligand", "concentration": "1 µM", "remaining binding [%]": 100}
{"SMILES": "CC(C)(C)c1ccc(-c2nc(CBr)nn2-c2cccc(O)c2)cc1", "observed": "cell-free assay", "method": "competition with immobilised ligand", "concentration": "10 µM", "remaining binding [%]": 86}
{"SMILES": "FC(F)(F)c1ccc2c(c1)nc(-c1cccnc1)n2C1CC1", "observed": "cell-free assay", "method": "competition with immobilised ligand", "concentration": "1 µM", "remaining binding [%]": 100}
{"SMILES": "c1cnn2ncc(-c3ccnc(N4CCC45COC5)n3)c2c1", "observed": "binding", "concentration": "1 µM", "remaining binding [%]": 78}
{"SMILES": "C[C@@H]1CN(c2ccc3ncc(-c4ccc5[nH]nc(C6CC6)c5c4)n3n2)C[C@H](C)O1", "observed": "binding", "method": "competition with immobilised ligand", "concentration": "0.5 µM", "remaining binding [%]": 12}
{"SMILES": "O=C(NCC1CCOCC1)c1n[nH]cc1NC(=O)c1c(F)cccc1F", "observed": "binding", "method": "competition with immobilised ligand", "concentration": "1 µM", "remaining binding [%]": 99}
{"SMILES": "Cc1cnn2ncc(-c3ccnc(N(C)C)n3)c2c1", "observed": "binding", "concentration": "1 µM", "remaining binding [%]": 100}
{"SMILES": "CC(=O)Nc1c(C(C)=O)c(=O)n(C)c2nc(-c3ccc(Cl)cc3Cl)c(-c3ccc(Cl)cc3)cc12", "observed": "cell-free assay", "method": "competition with immobilised ligand", "concentration": "1 µM", "remaining binding [%]": 100}
{"SMILES": "CC1CCCN1c1nccc(-c2cnn3ncccc23)n1 (stereo not shown)", "observed": "binding", "concentration": "1 µM", "remaining binding [%]": 100}
{"SMILES": "CCOCCn1cc(C(=O)Nc2ccc(-n3nc(-c4cccnc4)cc3C(F)(F)F)cn2)ccc1=O", "observed": "cell-free assay", "method": "competition with immobilised ligand", "concentration": "1 µM", "remaining binding [%]": 88}
{"SMILES": "COC(=O)Nc1nc2ccc(C(=O)c3ccccc3)cc2[nH]1", "observed": "cell-free assay", "method": "competition with immobilised ligand", "concentration": "10 µM", "remaining binding [%]": 3.2}
